# Laboratory results: publication PMC8906121 (Current Research in Parasitology & Vector-borne Diseases, 2021)
# “And” between values parts separate entries of the source, which are not always exact repeats. Equal values may be shown once.
# Legend:
# [1] = test system: Anopheles funestus FUMOZ-R (resistant); assay: Glazed tile contact bioassay, strain FUMOZ-R; type: in vivo; conditions: for LC50: female adults, contact exposure 30 min; for LC50 / LC50 (solo contact toxicity of synergist): mortality 24 h; for LC50 (solo contact toxicity of synergist): synergist alone, 30 min exposure
# [2] = test system: Anopheles funestus FANG (susceptible); assay: Glazed tile contact bioassay, strain FANG; type: in vivo; conditions: for LC50: female adults, contact exposure 30 min; for LC50 / LC50 (solo contact toxicity of synergist): mortality 24 h; for LC50 (solo contact toxicity of synergist): synergist alone, 30 min exposure
# Procedure, shortened: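 Adults aged 3–5 days, chilled to anaesthetize, recovered 1 h, then held 30 min on acetone-treated glazed tiles in two replicates of 10. Kept overnight on 10% dextrose; mortality scored at 24 h. Acetone-only control; Abbott correction for 5–20% control mortality, above 20% invalid. At least five repeats; probit LC50 with 95% CI. Synergist solo toxicity was tested the same way at 250–10,000 ppm.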
# [3] = test system: cytochrome P450s of microsomal preparations of Anopheles funestus strain FANG; assay: Michaelis-Menten kinetics of BOMFC O-debenzylation, FANG microsomes; type: biochemical; conditions: read-out: apparent Km
# Procedure, shortened: (§1)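 Microsomes from 30–50 adults, homogenized in pH 7.6 phosphate buffer with sucrose, DTT and EDTA, then spun 5,000× g, 15,000× g and 100,000× g at 4 °C. 4 μg protein incubated 1 h at 20 ± 1 °C with eleven BOMFC levels (200–0.195 μM) and 1 mM NADPH, in 0.01% zwittergent with 0.05% BSA. Stopped with pH 10 red-ox mix; hydroxycoumarin fluorescence read; quadruplicates; Michaelis-Menten fit.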
# [4] = test system: cytochrome P450s of microsomal preparations of Anopheles funestus strain FUMOZ-R; assay: Michaelis-Menten kinetics of BOMFC O-debenzylation, FUMOZ-R microsomes; type: biochemical; conditions: read-out: apparent Km
# Procedure, shortened: as §1
# [5] = molecular target: para-type voltage-gated sodium channels of Musca domestica (Musca domestica, UniProt Q25439); assay: Fluorescence-based membrane potential cation influx assay; type: cell-based; conditions: for EC50: EC50, HEK293-VGSC cells, membrane potential fluorescence
# Drosophila wildtype VGSC = Drosophila wildtype VGSC expressed in Xenopus oocytes; ref Vais et al., 2003; cited from earlier work
# Chain of para-type voltage-gated sodium channels of Musca domestica (Q25439 1-2105): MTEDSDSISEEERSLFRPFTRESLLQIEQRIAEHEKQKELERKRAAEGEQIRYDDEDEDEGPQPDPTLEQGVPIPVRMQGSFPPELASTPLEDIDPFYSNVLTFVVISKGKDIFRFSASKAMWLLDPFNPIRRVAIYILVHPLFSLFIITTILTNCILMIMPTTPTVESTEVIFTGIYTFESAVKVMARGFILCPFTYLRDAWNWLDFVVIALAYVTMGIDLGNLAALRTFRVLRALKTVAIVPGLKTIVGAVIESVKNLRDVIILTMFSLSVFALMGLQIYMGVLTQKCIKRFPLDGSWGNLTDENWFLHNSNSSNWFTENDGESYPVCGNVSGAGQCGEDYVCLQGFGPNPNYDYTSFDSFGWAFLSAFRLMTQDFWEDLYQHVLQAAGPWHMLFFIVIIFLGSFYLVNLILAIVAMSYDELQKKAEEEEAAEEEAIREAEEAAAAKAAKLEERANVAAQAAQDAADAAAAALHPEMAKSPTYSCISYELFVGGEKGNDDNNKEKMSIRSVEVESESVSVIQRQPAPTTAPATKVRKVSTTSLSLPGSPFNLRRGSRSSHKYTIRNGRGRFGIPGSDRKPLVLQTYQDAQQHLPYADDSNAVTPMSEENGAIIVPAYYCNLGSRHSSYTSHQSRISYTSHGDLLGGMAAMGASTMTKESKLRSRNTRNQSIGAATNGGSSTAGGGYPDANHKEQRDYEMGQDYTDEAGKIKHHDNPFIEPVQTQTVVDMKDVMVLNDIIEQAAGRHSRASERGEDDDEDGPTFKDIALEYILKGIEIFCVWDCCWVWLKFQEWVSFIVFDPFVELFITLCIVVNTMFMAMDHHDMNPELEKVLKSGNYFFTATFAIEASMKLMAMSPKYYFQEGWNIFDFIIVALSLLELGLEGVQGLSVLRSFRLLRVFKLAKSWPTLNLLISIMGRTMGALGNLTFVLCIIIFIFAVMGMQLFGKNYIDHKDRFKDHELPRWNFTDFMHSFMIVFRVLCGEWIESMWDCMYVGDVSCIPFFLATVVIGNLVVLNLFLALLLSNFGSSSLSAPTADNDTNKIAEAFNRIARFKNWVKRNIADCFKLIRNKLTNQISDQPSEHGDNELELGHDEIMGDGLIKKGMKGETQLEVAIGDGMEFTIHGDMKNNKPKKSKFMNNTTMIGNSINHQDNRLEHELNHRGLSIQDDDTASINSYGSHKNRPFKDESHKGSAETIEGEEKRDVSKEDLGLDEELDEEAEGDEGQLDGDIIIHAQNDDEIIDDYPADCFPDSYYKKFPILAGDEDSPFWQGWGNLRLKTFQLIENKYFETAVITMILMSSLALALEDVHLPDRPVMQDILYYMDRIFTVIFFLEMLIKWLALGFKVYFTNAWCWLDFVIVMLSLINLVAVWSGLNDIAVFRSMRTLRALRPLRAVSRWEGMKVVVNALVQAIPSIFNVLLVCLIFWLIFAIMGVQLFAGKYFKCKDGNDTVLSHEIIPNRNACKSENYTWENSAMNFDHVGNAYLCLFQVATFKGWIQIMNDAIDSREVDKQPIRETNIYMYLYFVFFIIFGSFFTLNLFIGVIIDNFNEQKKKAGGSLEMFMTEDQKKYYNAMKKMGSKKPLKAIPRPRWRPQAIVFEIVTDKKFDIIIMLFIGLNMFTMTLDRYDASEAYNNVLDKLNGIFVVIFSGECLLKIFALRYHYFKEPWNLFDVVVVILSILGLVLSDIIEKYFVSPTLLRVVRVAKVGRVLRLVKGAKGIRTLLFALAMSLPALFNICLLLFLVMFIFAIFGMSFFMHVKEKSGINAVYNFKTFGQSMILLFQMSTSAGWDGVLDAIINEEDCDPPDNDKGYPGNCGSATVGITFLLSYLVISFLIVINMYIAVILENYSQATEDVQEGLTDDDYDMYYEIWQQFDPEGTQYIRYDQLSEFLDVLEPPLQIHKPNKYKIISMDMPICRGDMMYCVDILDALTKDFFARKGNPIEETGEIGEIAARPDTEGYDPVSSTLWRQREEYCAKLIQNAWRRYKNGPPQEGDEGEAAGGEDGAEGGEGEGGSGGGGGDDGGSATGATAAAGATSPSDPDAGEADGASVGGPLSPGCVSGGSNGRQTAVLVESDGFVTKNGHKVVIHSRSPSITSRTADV
smiles,measurement,setting,value
"Nn1nnc2ccccc21 [1-ABT, 1-aminobenzotriazole]",mortality at 750 mg/m2,[1]; Anopheles funestus,< 10%
same,mortality at 750 mg/m2,[2]; Anopheles funestus,< 10%
"O=c1cc(C(F)(F)F)c2ccc(OCOCc3ccccc3)cc2o1 [BOMFC, 7-benzyloxymethoxy-4-trifluoromethylcoumarin]",Km,[3],5.76 µM
same,Km,[4],4.41 µM
CC1(C)C(C=C(Cl)Cl)C1C(=O)OC(C#N)c1cccc(Oc2ccccc2)c1 (stereo not drawn) [Cypermethrin],LC50,[1],7.54 mg/m^2
same,LC50,[2],0.0968 mg/m^2
same,EC50,[5],38.9 nM
"CC1(C)[C@H](C(=O)O[C@H](C#N)c2cccc(Oc3ccccc3)c2)[C@@H]1C=C(Br)Br [Deltamethrin, deltamethrin]",LC50,[1],4.61 mg/m^2
same,Kd,Drosophila wildtype VGSC,4.7 nM
same,LC50,[2],0.0206 mg/m^2
same,EC50,[5],5.29 nM and 5.3 nM
"CCCCOCCOCCOCc1cc2c(cc1CCC)OCO2 [PBO, piperonyl butoxide]",LC50 (solo contact toxicity of synergist),[1],"> 1,000 mg/m^2"
same,LC50 (solo contact toxicity of synergist),[2],325 mg/m^2
"CC1(C)C(C=C(Cl)Cl)C1C(=O)OCc1cccc(Oc2ccccc2)c1 (stereo not drawn) [Permethrin, permethrin]",RR fold lower than for deltamethrin,[1]; FUMOZ-R resistance ratio compared with deltamethrin,~30 fold
same,Resistance ratio (RR),[1]; LC50 FUMOZ-R divided by LC50 FANG,7.76
same,LC50,[1],4.21 mg/m^2
same,LC50,[2],0.543 mg/m^2
same,EC50,[5],721 nM
"CC1(C)[C@H](C=C(Cl)Cl)[C@H]1C(=O)OCc1c(F)c(F)cc(F)c1F [Transfluthrin, 2,3,5,6-tetrafluorobenzyl(1R,3S)-3-(2,2-dichlorovinyl)-2,2-dimethylcyclo-propanecarboxylate]",LC50,[1],0.0576 mg/m^2
same,LC50,[2],0.023 mg/m^2
same,fold more active than permethrin,[2]; glazed tile bioassays against strain FANG,≤ 25 fold
same,fold less active on VGSC than deltamethrin,[5]; compared with deltamethrin,more than 100 fold
"CCCOC/C(=N\c1ccc(Cl)cc1C(F)(F)F)n1ccnc1 [Triflumizole, triflumizole]",LC50 (solo contact toxicity of synergist),[1],392 mg/m^2
same,LC50 (solo contact toxicity of synergist),[2],136 mg/m^2
